Legend:
[1] = target: T1, 5-hydroxytryptamine receptor 1A (Rattus norvegicus, UniProt P19327); test: Inhibition of the 5-hydroxytryptamine 1A receptor in rat dorsal raphe
T1 sequence (P19327 whole entry): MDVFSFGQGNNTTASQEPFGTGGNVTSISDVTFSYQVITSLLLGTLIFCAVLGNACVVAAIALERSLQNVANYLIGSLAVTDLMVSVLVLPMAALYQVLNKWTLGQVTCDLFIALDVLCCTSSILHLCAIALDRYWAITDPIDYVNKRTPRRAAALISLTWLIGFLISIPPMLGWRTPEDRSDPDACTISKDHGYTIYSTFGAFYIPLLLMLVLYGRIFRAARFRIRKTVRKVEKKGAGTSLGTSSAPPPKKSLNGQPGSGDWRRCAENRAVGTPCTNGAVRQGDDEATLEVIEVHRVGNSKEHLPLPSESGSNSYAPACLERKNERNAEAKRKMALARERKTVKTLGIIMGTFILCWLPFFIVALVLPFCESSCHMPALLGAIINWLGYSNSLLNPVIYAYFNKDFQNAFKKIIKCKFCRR

Rattus norvegicus [2] = test: Social interaction time determined in vivo rat at 0.1 mg/kg of ip administration; assay type: functional; conditions: route intraperitoneal
In short: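 Rats dosed i.p. against a saline-treated control group. Social interaction time (s) and total motor activity (counts) were recorded in the same social-interaction session and reported as mean ± SEM, with significance tested against saline control.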

Rattus norvegicus [3] = test: In vivo motor activity determined in rat at 0.1 mg/kg of ip administration; assay type: functional; conditions: route intraperitoneal
In short: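 Rat social interaction paradigm with total motor activity counts recorded in the same session. All compounds were given ip, with a saline-treated control group. Combination arms gave a 0.1 mg/kg agent together with a second agent at 1 mg/kg, both ip. Social interaction time (s) and motor counts are reported as mean ± SEM, with significance tested against saline control.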

Row | IC50 [1] | SMILES | Time (Rattus norvegicus [2]) | Motor activity (Rattus norvegicus [3])
1 | 43 nM | COc1ccccc1CN1CCN(C2CCC(O)(c3ccc4c(c3)OCO4)CC2)CC1 (stereo not drawn) | – | –
2 | 140 nM | COc1ccc(C2(O)CCC(N3CCN(Cc4ccccc4)CC3)CC2)cc1OC (stereo not drawn) | – | –
3 | 1.2 nM | OC1(c2ccc3c(c2)OCO3)CCC(N2CCN(Cc3ccccc3I)CC2)CC1 (stereo not drawn) | – | –
4 | 110 nM | OC1(c2ccc3c(c2)OCO3)CCC(N2CCN(Cc3c(F)cccc3F)CC2)CC1 (stereo not drawn) | – | –
5 | 50 nM | COc1ccc(C2(O)CCC(N3CCN(Cc4ccccc4)CC3)CC2)cc1 (stereo not drawn) | – | –
6 | 380 nM | COc1ccc(CN2CCN(C3CCC(O)(c4ccc5c(c4)OCO5)CC3)CC2)cc1 (stereo not drawn) | – | –
7 | 6.7 nM | CCOc1cccc(CN2CCN(C3CCC(O)(c4ccc5c(c4)OCO5)CC3)CC2)c1 (stereo not drawn) | – | –
8 | 19 nM | COc1cccc(CN2CCN(C3CCC(O)(c4ccc5c(c4)OCO5)CC3)CC2)c1F (stereo not drawn) | – | –
9 | 2.8 nM | OC1(c2ccc3c(c2)OCO3)CCC(N2CCN(Cc3cccc(Br)c3)CC2)CC1 (stereo not drawn) | – | –
10 | – | OC(CCCN1CCN(c2ncc(F)cn2)CC1)c1ccc(F)cc1 (stereo not drawn) [BMY-14802] | 123 s | 6800 Counts
11 | – | O=C1CC2(CCCC2)CC(=O)N1CCCCN1CCN(c2ncccn2)CC1 [BUSPIRONE] | 125 s | 6700 Counts

Row | SMILES | IC50 [1] | Time (Rattus norvegicus [2]) | Motor activity (Rattus norvegicus [3])
12 | OC1(c2ccccc2)CCC(N2CCN(Cc3ccccc3)CC2)CC1 (stereo not drawn) | 460 nM | – | –
13 | OC1(c2ccc3c(c2)OCO3)CCC(N2CCN(Cc3ccc(Cl)cc3)CC2)CC1 (stereo not drawn) | 79 nM | – | –
14 | COc1cccc(C2(O)CCC(N3CCN(Cc4ccccc4)CC3)CC2)c1 (stereo not drawn) | 50 nM | – | –
15 | OC1(c2ccc3c(c2)OCO3)CCC(N2CCN(Cc3ccccc3Br)CC2)CC1 (stereo not drawn) | 1.2 nM | – | –
16 | OC1(c2ccc(F)cc2)CCC(N2CCN(Cc3ccccc3)CC2)CC1 (stereo not drawn) | 260 nM | – | –

Source: ChEMBL document CHEMBL1136272, “Development of a presynaptic 5-HT1A antagonist” (Bioorg Med Chem Lett, 2003)
